Compound activity (PubChem BioAssay)
Only some compounds are listed: those with a hit (about 5.6% of all), similar ones and a draw of the others.
CHOP UPR activ = activators of apoptotic CHOP UPR arm, primary screen, cell-based, CHO-CHOP luciferase reporter, luminescence, uHTS | UPR activation; percent of tunicamycin response over DMSO baseline | 330,000 tested, 0.34% active | activation, % at 10 µM;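 active means at 10 µM dose, activation of 40% or more, normalized to positive control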
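Assay system: CHO cells with stable CHOP pathway luciferase reporter; Buffer or medium: F12 plus 10% serum; Times: 16-18 h cell attachment, then 6 h compound exposure, 37 °C; Signal: luciferase luminescence; Read-out basis: percent activation relative to tunicamycin control; Control set: tunicamycin high control, DMSO low control.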
UPR XBP1 act = activators of adaptive XBP1 UPR arm, primary screen, cell-based, CHO-XBP1 luciferase reporter, luminescence, uHTS; 330,000 tested, 0.33% active; activation, % at 20 µM; IRE1-XBP1 UPR activation; percent of tunicamycin response, DMSO as zero;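 active means versus positive control, 20 µM dose yields 30% or more activation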
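Material: IRE1-XBP1 luciferase reporter CHO line / Quantity: one thousand reporter cells per well / Buffer or medium: F12 with 10% serum / Compound: 20 µM single concentration, DMSO 1% / Times: 6 h treatment, 37 °C / Detection: Steady-Glo luciferase glow luminescence, 10 min after reagent addition / Benchmarks: tunicamycin high, DMSO low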
aDG glyco up = activators of alpha-DG glycosylation, primary screen, uHTS, Pro5-aDG cells, AlphaScreen; alpha-DG glycosylation AlphaScreen (IIH6); 0% Pro5, 100% B10-LARGE cell signal; activation, % at 10 µM; 360,000 tested, 0.22% active; AID 624168, 2012;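 active means activation of at least 8% versus controls, or a plate z-score of at least 8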;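 further: Pro5 are CHO cells carrying HIG-tagged alpha-DG that lacks glycosylation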
GRIN3A LBD mod = binders of NR3A ligand-binding domain, primary screen, biophysical, differential scanning fluorimetry, uHTS; Glutamate receptor ionotropic, NMDA 3A (GRIN3A) ligand-binding domain; NR3A LBD differential scanning fluorimetry, Tm shift; 0% = protein alone, 100% = glycine-bound protein; Tm shift relative to glycine control, % at 25 µM; 340,000 tested, 2.5% active; AID 1259313, 2017;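 active means melting temperature shift of at least 10% of the positive control shift, at one fixed dose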
MPTP inh = mitochondrial permeability transition pore inhibitors, primary screen, biochemical, isolated mouse mitochondria, absorbance. Ca2+ swelling absorbance, 30 min. inhibition, % at 10 µM. 360,000 tested, 1.4% active. AID 602449, 2012;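 active means inhibition of 50% or more, scaled per plate between neutral and stimulator controls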
CHOP inh = inhibitors of CHOP promoter induction, primary screen, cell-based, unfolded protein response, luciferase reporter; CHO-K1 CHOP-promoter luciferase, tunicamycin-induced, 15-18 h; 220,000 tested, 3.8% active; AID 2732, 2010; inhibition, % at 10 µM;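 active means compounds that reduced the stress-induced luciferase reporter signal by more than about 70% of percent inhibition, limit read from the data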
Numbers stand for hits; - = inactive; . = no result given.

SMILES	CHOP UPR activ	UPR XBP1 act	aDG glyco up	GRIN3A LBD mod	MPTP inh	CHOP inh
CC(=O)c1ccccc1C(=O)N1CCCC(CNC(=O)c2ccc(F)cc2)C1 (stereo not given)	.	.	-	.	-	.
Cc1ccc(C=C2C(Cl)=C(Cl)C(Cl)=C2Cl)cc1	-	-	.	-	.	107
CN(C)c1ccc(C(CNC(=O)c2ccccc2Br)c2c[nH]c3ccccc23)cc1 (stereo not given)	-	-	-	-	-	-
COc1ccc(S(=O)(=O)N2CCN(C(=O)C3CC3)CC2)cc1Br	-	-	-	-	-	.
Cc1ccc(NC(=O)CSc2nnc(-c3ccccc3C)o2)cc1C	-	-	-	-	-	70
O=C(NCCCCNC(=O)c1ccc(Cl)s1)c1ccc(Cl)s1	-	-	-	-	-	-
COc1ccc(S(=O)(=O)NCCCn2ccnc2)cc1C(C)(C)C	-	-	-	-	-	.
O=c1c2cc(N3CCOCC3)ccc2[nH]c(=S)n1Cc1cccc(Cl)c1	-	-	-	31	-	-
Cc1ccc(S(=O)(=O)NCC2CCC(C(=O)NCc3ccc4c(c3)OCO4)CC2)cc1 (stereo not given)	-	-	-	15	-	-
CC(C)Nc1nc(Oc2ccc(Cl)cc2)cc(C(F)(F)F)n1	-	-	-	-	-	74
O=C(O)c1ccc2c(c1)S(=O)(=O)c1cc(N3CCN(c4ncccn4)CC3)ccc1C2=O	.	.	-	.	-	.
Oc1ccc(Cl)cc1-c1cc(-c2ccco2)[nH]n1	-	-	-	11	-	-
COC(=O)c1sccc1NC(=O)Nc1ccc(C(C)=O)cc1	-	-	-	-	-	.
O=C(N/N=C/c1ccc(-c2cccc(C(F)(F)F)c2)o1)c1cccc(F)c1	-	-	-	11	-	-
COC(=O)[C@@]12C[C@@H](CC(=O)N3CCCC3)C(=O)N(Cc3ccccc3)C1=CCC(C)(C)C2	.	.	-	.	-	.
O=C(c1cccc(Cl)c1)C1CCCN(C(=O)c2ccc3c(c2)OCO3)C1 (stereo not given)	-	-	-	-	-	.
Cc1ccc(C(=O)NC2CCCCCCC2)cc1S(=O)(=O)N1CCOCC1	-	-	-	34	-	.
CCC(C(=O)NC1CCCC1)N(Cc1ccc2c(c1)OCO2)C(=O)c1snc(C(N)=O)c1N (stereo not given)	-	-	-	-	-	-
COc1ccc(NC(=O)c2sc(NC(=O)COc3ccccc3)nc2C)cc1	-	-	-	14	-	-
Cc1cc(NC(=O)CN(C)C)c([N+](=O)[O-])cc1C	-	-	-	-	-	-
COc1ccc(Br)cc1CSC(=N)N	-	-	-	-	-	-
Cc1cc(C(=O)Cn2cnc3ccc(Cl)cc3c2=O)c(C)n1C1CC1	.	.	-	-	-	.
Cn1c(=O)c2cc(NC(=S)NC3CCCCC3)ccc2n1-c1ccccc1	.	.	-	.	-	.
CCCc1nc2c(sc3nc4c(cc32)COC(C)(C)C4)c(=O)o1	-	-	-	-	-	-
O=C(N/N=C/c1ccccc1)c1cc(-c2ccc3c(c2)OCO3)n[nH]1	-	-	-	26	-	-
O=C(Nc1ccc2c(c1)C(=O)c1ccccc1-2)c1ccccc1	.	.	-	18	-	.
O=[N+]([O-])c1cc(-c2csc(NCCc3nc4cc(C(F)(F)F)ccc4n3CCCO)n2)ccc1Cl	-	-	-	17	-	.
CN(CC1CCCN(CCc2ccc(F)cc2)C1)C(=O)CCC(N)=O (stereo not given)	-	-	-	-	-	.
Cc1ccc(C(=O)O)cc1S(=O)(=O)N1CCCC1	-	-	-	-	-	-
Cc1cc(C)c2nc3s/c(=C/c4ccccc4)c(=O)n3c2c1	.	.	.	.	.	-
